Assay results taken from ChEMBL document CHEMBL4190389, “Synthesis and activity of di- or trisubstituted N-(phenoxyalkyl)- or N-{2-[2-(phenoxy)ethoxy]ethyl}piperazine derivatives on the central nervous system” (Bioorg Med Chem Lett, 2018).
The source made the active and inactive calls. The calls are words filed in the database; no cut-off is given here.

What was measured:
[1] = molecular target: T1, 5-hydroxytryptamine receptor 2A (Homo sapiens, UniProt P28223); experiment: biochemical; type: cell-based, HEK293
[2] = Protection index, ratio of TD50 for motor impairment in ip dosed Swiss albino CD-1 mouse to ED50 for protection against 50 Hz current-induced seizures in ip dosed Swiss albino CD-1 mouse; type: toxicity, organism-based, Swiss CD-1; conditions: in vivo, read-out: Ratio TD50/ED50
Mus musculus [3] = experiment: Antidepressant-like activity in Albino Swiss CD-1 mouse assessed as immobility time at 10 mg/kg, ip administered 30 mins prior to test measured for last 4 mins of 6 mins observation by forced swim test (reference value: 153.9 to 201.9 secs); type: functional
[4] = molecular target: T2, 5-hydroxytryptamine receptor 1A (Homo sapiens) (UniProt P08908); experiment: Agonist activity at human 5-HT1A receptor expressed in CHO-K1 cells co-expressing Galpha16 assessed as increase in calcium mobilization measured for 30 secs by aequorin-derived luminescence assay relative to serotonin; type: functional, cell-based
T2 sequence (whole entry): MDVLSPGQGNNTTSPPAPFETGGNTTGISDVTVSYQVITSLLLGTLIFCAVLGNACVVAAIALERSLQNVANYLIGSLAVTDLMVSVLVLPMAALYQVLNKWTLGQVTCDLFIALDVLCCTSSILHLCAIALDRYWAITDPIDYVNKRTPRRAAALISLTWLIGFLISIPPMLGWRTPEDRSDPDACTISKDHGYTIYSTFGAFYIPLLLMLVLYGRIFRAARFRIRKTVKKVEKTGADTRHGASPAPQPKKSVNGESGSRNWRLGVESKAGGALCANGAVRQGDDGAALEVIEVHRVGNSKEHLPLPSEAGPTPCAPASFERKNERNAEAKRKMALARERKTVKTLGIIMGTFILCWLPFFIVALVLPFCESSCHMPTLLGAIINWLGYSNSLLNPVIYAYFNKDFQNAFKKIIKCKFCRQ

[5] = molecular target: T3, 5-hydroxytryptamine receptor 1A (Homo sapiens, UniProt P08908); experiment: Displacement of [3H]8-OH-DPAT from recombinant human 5-HT1A receptor expressed in HEK293 cell membranes after 60 mins by liquid scintillation counting method
T3 sequence (P08908 whole entry): T2 sequence (whole entry)

Mus musculus [6] = experiment: Antidepressant-like activity in Albino Swiss CD-1 mouse assessed as immobility time at 20 mg/kg, ip administered 30 mins prior to test measured for last 4 mins of 6 mins observation by forced swim test (reference value: 153.9 to 201.9 secs); type: functional
[7] = molecular target: T4, Alpha-1A adrenergic receptor (Homo sapiens, UniProt P35348); experiment: Displacement of [3H]prazosin from recombinant human alpha1 adrenoceptor expressed in CHO cell membranes after 30 mins by liquid scintillation counting method
T4 sequence (P35348 whole entry): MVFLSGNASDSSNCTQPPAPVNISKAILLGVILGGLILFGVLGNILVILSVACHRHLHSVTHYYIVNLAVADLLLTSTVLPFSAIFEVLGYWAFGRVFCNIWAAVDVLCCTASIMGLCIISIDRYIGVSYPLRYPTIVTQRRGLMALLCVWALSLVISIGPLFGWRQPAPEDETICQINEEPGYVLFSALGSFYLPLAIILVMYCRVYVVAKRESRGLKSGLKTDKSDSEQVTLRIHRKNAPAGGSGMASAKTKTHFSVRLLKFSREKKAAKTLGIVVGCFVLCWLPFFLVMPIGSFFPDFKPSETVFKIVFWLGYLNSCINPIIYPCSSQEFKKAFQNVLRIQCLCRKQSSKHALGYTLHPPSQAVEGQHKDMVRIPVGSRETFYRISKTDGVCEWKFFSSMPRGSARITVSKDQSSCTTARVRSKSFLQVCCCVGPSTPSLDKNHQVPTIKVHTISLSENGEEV

Mus musculus [8] = experiment: Toxicity in Albino Swiss CD-1 mouse assessed as death at 15 to 30 mg/kg, ip; type: organism-based; conditions: in vivo
Method in brief: (§1)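 Deaths counted in mice during maximal electroshock (MES) seizure testing after i.p. dosing, 6 mice per dose (3 or 1 at some top doses); recorded as number dead/number tested alongside protection and rotarod motor impairment (10 rpm); untreated control group included.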

D(2) dopamine receptor [9] = molecular target: T5, D(2) dopamine receptor (Homo sapiens, UniProt P14416); experiment: Displacement of [3H]methylspiperonee from recombinant human D2 receptor expressed in HEK293 cell membranes at 10^-5 M after 60 mins by liquid scintillation counting method
Mus musculus [10] = experiment: Anticonvulsant activity in Albino Swiss CD-1 mouse assessed as protection against 50 Hz current-induced seizure at 30 mg/kg, ip; type: functional, organism-based
[11] = molecular target: T2, 5-hydroxytryptamine receptor 1A (Homo sapiens); experiment: Antagonist activity at human 5-HT1A receptor expressed in CHO-K1 cells co-expressing Galpha16 assessed as decrease in serotonin-induced calcium mobilization preincubated for 25 mins followed by serotonin challenge measured for 30 secs by aequorin-derived luminescence assay relative to control; type: functional, cell-based
[12] = molecular target: T2, 5-hydroxytryptamine receptor 1A (Homo sapiens); experiment: (§2) Antagonist activity at human 5-HT1A receptor expressed in CHO-K1 cells co-expressing Galpha16 assessed as decrease in serotonin calcium mobilization preincubated for 25 mins followed by serotonin challenge measured for 30 secs by aequorin-derived luminescence assay; type: functional, cell-based
[13] = molecular target: T3, 5-hydroxytryptamine receptor 1A; experiment: as §2; type: functional, cell-based
[14] = Neurotoxicity in ip dosed Albino Swiss CD-1 mouse assessed as minimum dose required to induce motor impairment treated 30 mins prior to test by rotarod test; type: toxicity, organism-based; conditions: in vivo
Mus musculus [15] = experiment: Antidepressant-like activity in Albino Swiss CD-1 mouse assessed as immobility time at 5 mg/kg, ip administered 30 mins prior to test measured for last 4 mins of 6 mins observation by forced swim test (reference value: 153.9 to 201.9 secs); type: functional
[16] = molecular target: 5-hydroxytryptamine receptor 7 (Homo sapiens, UniProt P34969); experiment: biochemical; type: cell-based, CHO
Mus musculus [17] = experiment: Neurotoxicity in Albino Swiss CD-1 mouse assessed as motor impairment at 30 mg/kg, ip treated 30 mins prior to test by rotarod test; type: toxicity, organism-based; conditions: in vivo, 0.5 h
[18] = molecular target: 5-hydroxytryptamine receptor 6 (Homo sapiens, UniProt P50406); experiment: Displacement of [3H]LSD from recombinant human 5-HT6 receptor expressed in CHO cells cell membranes after 60 mins by liquid scintillation counting method
Mus musculus [19] = experiment: Anticonvulsant activity in ip dosed Albino Swiss CD-1 mouse assessed as dose required to protect against 50 Hz current-induced seizure; type: functional; conditions: Swiss CD-1, ip
Mus musculus [20] = experiment: Toxicity in Albino Swiss CD-1 mouse assessed as effect on locomotory activity at 5 to 10 mg/kg, ip administered for 30 mins prior to test measured for 1 min; type: organism-based; conditions: in vivo
Method in brief: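 Mice dosed i.p. 30 min before test; vehicle groups received 0.9% NaCl. Spontaneous locomotion scored as number of crossings during a 1-min session. Each dose compared with its own vehicle group by Student t-test; mean ± SEM, n = 8–10 mice per group.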

Mus musculus [21] = experiment: Toxicity in Albino Swiss CD-1 mouse assessed as death at 100 mg/kg, ip; type: organism-based; conditions: in vivo
Method in brief: as §1

Mus musculus [22] = experiment: Anticonvulsant activity in Albino Swiss CD-1 mouse assessed as protection against 50 Hz current-induced seizure at 45 mg/kg, ip; type: functional, organism-based
Mus musculus [23] = experiment: Neurotoxicity in Albino Swiss CD-1 mouse assessed as motor impairment at 100 mg/kg, ip treated 30 mins prior to test by rotarod test; type: toxicity, organism-based; conditions: in vivo, 0.5 h
Mus musculus [24] = experiment: Anticonvulsant activity in Albino Swiss CD-1 mouse assessed as protection against 50 Hz current-induced seizure at 100 mg/kg, ip; type: functional, organism-based
[25] = molecular target: T2, 5-hydroxytryptamine receptor 1A (Homo sapiens); experiment: Displacement of [3H]8-OH-DPAT from recombinant human 5-HT1A receptor expressed in HEK293 cell membranes at 10^-5 M after 60 mins by liquid scintillation counting method
Mus musculus [26] = experiment: Anxiolytic-like activity in Albino Swiss CD-1 mouse assessed as increase in number of punished crossings at 5 to 10 mg/kg, ip administered for 30 mins prior to test measured for 1 min by four-plate test; type: functional, organism-based
Method in brief: (§3)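 Four-plate test in mice, i.p., 30 min before test; vehicle 0.9% NaCl; doses 1.25–10 mg/kg; number of punished crossings counted; mean ± SEM, n = 8–10 mice per group; ANOVA F statistics.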

D(2) dopamine receptor [27] = molecular target: T5, D(2) dopamine receptor; experiment: Displacement of [3H]methylspiperonee from recombinant human D2 receptor expressed in HEK293 cells cell membranes after 60 mins by liquid scintillation counting method
[28] = molecular target: T1, 5-hydroxytryptamine receptor 2A; experiment: Antagonist activity at human 5-HT2A receptor expressed in CHO-K1 cells co-expressing Galpha16 assessed as decrease in serotonin calcium mobilization preincubated for 30 mins followed by serotonin challenge measured for 30 secs by aequorin-derived luminescence assay; type: functional, cell-based
Mus musculus [29] = experiment: Toxicity in Albino Swiss CD-1 mouse assessed as death at 30 to 100 mg/kg, ip; type: organism-based; conditions: in vivo
Method in brief: as §1

Mus musculus [30] = experiment: Antiallodynic activity in oxaliplatin-induced Albino Swiss CD-1 mouse allodynia model assessed as effect on jumping at 30 mg/kg, ip measured after 60 mins by cold plate test; type: functional, organism-based
Mus musculus [31] = experiment: Antinociceptive activity in STZ-induced Albino Swiss CD-1 mouse model of thermal-induced nociception assessed as increase in latency to respond with hind paw lick or jumping at 30 mg/kg, ip measured after 60 mins by hot plate test; type: functional, organism-based
Mus musculus [32] = experiment: Neurotoxicity in Albino Swiss CD-1 mouse assessed as motor impairment at 15 mg/kg, ip treated 30 mins prior to test by rotarod test; type: toxicity, organism-based; conditions: in vivo, 0.5 h
Mus musculus [33] = experiment: Anxiolytic-like activity in Albino Swiss CD-1 mouse assessed as increase in number of punished crossings at 10 mg/kg, ip administered for 30 mins prior to test measured for 1 min by four-plate test; type: functional, organism-based
Method in brief: as §3

Mus musculus [34] = experiment: Antiallodynic activity in STZ-induced Albino Swiss CD-1 mouse allodynia model assessed as increase in paw withdrawal latency time at 30 mg/kg, ip measured after 60 mins by Von Frey test; type: functional, organism-based
Mus musculus [35] = experiment: Antiallodynic activity in oxaliplatin-induced Albino Swiss CD-1 mouse allodynia model assessed as effect on decrease in abnormal movement at 30 mg/kg, ip measured after 60 mins by cold plate test; type: functional, organism-based
Mus musculus [36] = experiment: Antiallodynic activity in oxaliplatin-induced Albino Swiss CD-1 mouse allodynia model assessed as effect on hind paw licking at 30 mg/kg, ip measured after 60 mins by cold plate test; type: functional, organism-based
Mus musculus [37] = experiment: Toxicity in Albino Swiss CD-1 mouse assessed as death at 15 to 100 mg/kg, ip; type: organism-based; conditions: in vivo
Method in brief: as §1

Mus musculus [38] = experiment: Antiallodynic activity in oxaliplatin-induced Albino Swiss CD-1 mouse allodynia model assessed as effect on shaking at 30 mg/kg, ip measured after 60 mins by cold plate test; type: functional, organism-based

Chain of 5-hydroxytryptamine receptor 7 (P34969 whole entry): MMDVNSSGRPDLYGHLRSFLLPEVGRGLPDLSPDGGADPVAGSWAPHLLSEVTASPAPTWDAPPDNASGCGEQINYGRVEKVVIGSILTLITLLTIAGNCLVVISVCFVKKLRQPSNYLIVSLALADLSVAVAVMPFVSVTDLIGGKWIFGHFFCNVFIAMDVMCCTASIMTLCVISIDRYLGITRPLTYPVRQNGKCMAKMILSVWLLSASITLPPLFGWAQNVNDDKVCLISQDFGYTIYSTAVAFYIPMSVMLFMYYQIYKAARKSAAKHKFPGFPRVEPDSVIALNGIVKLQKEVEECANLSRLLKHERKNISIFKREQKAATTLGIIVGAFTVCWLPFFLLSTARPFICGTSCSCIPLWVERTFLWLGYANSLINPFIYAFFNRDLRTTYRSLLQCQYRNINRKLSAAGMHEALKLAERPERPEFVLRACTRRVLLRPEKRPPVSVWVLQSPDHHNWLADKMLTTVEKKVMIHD
T1 sequence (P28223 whole entry): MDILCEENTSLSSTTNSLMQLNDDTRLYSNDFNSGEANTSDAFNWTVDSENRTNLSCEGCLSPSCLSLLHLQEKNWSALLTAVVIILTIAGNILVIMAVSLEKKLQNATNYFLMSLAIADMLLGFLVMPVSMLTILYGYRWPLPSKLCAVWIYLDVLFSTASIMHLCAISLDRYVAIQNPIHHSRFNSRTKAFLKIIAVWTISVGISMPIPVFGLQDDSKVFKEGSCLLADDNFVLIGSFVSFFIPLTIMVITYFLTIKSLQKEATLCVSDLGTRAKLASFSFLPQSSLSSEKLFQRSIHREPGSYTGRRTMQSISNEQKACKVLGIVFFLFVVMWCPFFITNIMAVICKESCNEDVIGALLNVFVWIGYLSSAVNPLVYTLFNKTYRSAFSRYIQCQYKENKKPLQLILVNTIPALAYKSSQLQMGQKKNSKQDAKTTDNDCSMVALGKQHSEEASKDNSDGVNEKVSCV
Chain of 5-hydroxytryptamine receptor 6 (P50406 whole entry): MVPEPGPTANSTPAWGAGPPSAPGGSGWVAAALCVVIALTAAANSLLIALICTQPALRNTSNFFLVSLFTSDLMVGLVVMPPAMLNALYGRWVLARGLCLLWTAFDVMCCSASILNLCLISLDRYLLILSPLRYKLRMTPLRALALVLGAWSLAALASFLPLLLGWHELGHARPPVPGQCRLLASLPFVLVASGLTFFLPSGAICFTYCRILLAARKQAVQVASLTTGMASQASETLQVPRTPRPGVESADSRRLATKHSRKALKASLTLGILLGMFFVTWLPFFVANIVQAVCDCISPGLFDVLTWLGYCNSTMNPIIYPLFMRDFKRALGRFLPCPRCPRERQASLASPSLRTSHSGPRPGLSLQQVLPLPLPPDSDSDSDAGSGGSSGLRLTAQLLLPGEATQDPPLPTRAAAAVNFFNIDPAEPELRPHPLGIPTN
T5 sequence (P14416 whole entry): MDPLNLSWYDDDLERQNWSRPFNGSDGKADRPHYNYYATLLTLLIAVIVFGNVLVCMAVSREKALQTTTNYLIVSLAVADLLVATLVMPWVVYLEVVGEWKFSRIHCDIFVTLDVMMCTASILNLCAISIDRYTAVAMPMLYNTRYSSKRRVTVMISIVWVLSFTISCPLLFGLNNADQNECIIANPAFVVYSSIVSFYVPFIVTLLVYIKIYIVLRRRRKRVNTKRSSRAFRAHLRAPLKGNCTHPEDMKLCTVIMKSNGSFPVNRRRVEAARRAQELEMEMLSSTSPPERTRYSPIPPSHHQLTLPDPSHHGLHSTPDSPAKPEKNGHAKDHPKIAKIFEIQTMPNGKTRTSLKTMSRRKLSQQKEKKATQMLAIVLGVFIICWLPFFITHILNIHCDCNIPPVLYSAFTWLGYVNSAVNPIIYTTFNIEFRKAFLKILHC

Cc1cc(C)c(OCCOCCN2CCN(CCc3ccccc3)CC2)c(C)c1.Cl.Cl
Ki [1]: 2810 nM
selectivity ratio [2]: 2.96
Time (Mus musculus [3]): 173.8 s
Emax [4]: 10%
Ki [5]: 552 nM
Time (Mus musculus [6]): 178.4 s
Ki [7]: 772 nM
Activity (Mus musculus [8]): Non-Toxic
inhibition (D(2) dopamine receptor [9]): inactive
Activity (Mus musculus [10]): Active
Emax [11]: 45%
Kb [12]: 291 nM
IC50 [13]: 1180 nM
TD50 at 0.5 h [14]: 53.3 mg/kg
Time (Mus musculus [15]): 170.5 s
Ki [16]: 1050 nM
Activity (Mus musculus [17]): Non-Toxic
Ki [18]: 2150 nM
ED50 (Mus musculus [19]): 18 mg/kg
Activity (Mus musculus [20]): Non-Toxic
Activity (Mus musculus [21]): Toxic

Cc1cccc(OCCOCCN2CCN(CCc3ccccc3)CC2)c1C.Cl.Cl
Ki [1]: 220 nM
Activity (Mus musculus [22]): Active
selectivity ratio [2]: 1.6
Activity (Mus musculus [23]): Toxic
Time (Mus musculus [3]): 161.1 s
Activity (Mus musculus [24]): Active
Time (Mus musculus [6]): 162.1 s
Ki [7]: 36 nM
inhibition [25]: inactive
TD50 at 0.5 h [14]: 35.5 mg/kg
Time (Mus musculus [15]): 157.6 s
Ki [16]: 388 nM
Ki [18]: 200 nM
ED50 (Mus musculus [19]): 22.2 mg/kg
Activity (Mus musculus [20]): Non-Toxic
Activity (Mus musculus [26]): inactive
Ki (D(2) dopamine receptor [27]): 1210 nM
IC50 [28]: 6970 nM
Activity (Mus musculus [29]): Non-Toxic

COc1ccc(N2CCN(CCCOc3c(C)cc(C)cc3C)CC2)cc1.Cl.Cl
Ki [1]: 772 nM
selectivity ratio [2]: 2.89
Time (Mus musculus [3]): 202 s
Emax [4]: 1%
Activity (Mus musculus [24]): Active
Activity (Mus musculus [30]): inactive
Ki [5]: 146 nM
Activity (Mus musculus [31]): inactive
Time (Mus musculus [6]): 183.9 s
Ki [7]: 2120 nM
Emax [11]: 8%
Activity (Mus musculus [32]): Non-Toxic
Kb [12]: 146 nM
IC50 [13]: 595 nM
Activity (Mus musculus [33]): Active
Activity (Mus musculus [34]): Active
TD50 at 0.5 h [14]: 67.9 mg/kg
Time (Mus musculus [15]): 179.9 s
Ki [16]: 3030 nM
Ki [18]: > 5000 nM
Activity (Mus musculus [35]): inactive
ED50 (Mus musculus [19]): 23.5 mg/kg
Activity (Mus musculus [20]): Non-Toxic
Ki (D(2) dopamine receptor [27]): 4960 nM
Activity (Mus musculus [36]): inactive
Activity (Mus musculus [37]): Non-Toxic
Activity (Mus musculus [38]): inactive
